Values belong to the compound of their own block, whether it stands above or below them. Activity calls are given as the source filed them.
Legend:
[1] = target: T1, Transient receptor potential cation channel subfamily V member 1 (Homo sapiens, UniProt Q8NER1); test: Antagonist activity at recombinant human TRPV1 expressed in HEK293 cells assessed as inhibition of capsaicin-induced Ca2+ influx at 1 uM preincubated for 5 mins followed by capsaicin challenge relative to control; format: cell-based
In short: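 HEK293 cells stably expressing human TRPV1, loaded with Calcium 3 dye 35 min at 37 °C, then 25 min at room temperature. Compound added and Ca²⁺ read 5 min (FLIPR or FDSS) before capsaicin at ~EC80 (typically 0.020−0.030 μM final). Response normalised to 90 or 100 μM capsaicin (100%) and 0.6 pM (0%).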

[2] = test system: Liver microsome; test: (§1) Metabolic stability in human liver microsomes assessed as compound remaining after 10 mins; format: ADME; settings: microsomes, 10 min
In short: (§2)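 Compound incubated 10 min with liver microsomes of the stated species; amount of parent remaining reported as percent.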

[3] = test system: Liver microsome; test: (§3) Metabolic stability in rat liver microsomes assessed as compound remaining after 10 mins; format: ADME; settings: microsomes, 10 min; in short: as §2
[4] = organism: Rattus norvegicus; test: Drug level in rat treated with (trans)-1-(2-{2-[2-(4-Trifluoromethyl-phenyl)-vinyl]-1H-benzoimidazol-5-yl}-phenyl)-ethanol; format: ADME, organism-based; settings: in vivo
[5] = as §1; format: ADME; settings: liver microsomes, read-out: Stability; in short: as §2
[6] = as §3; format: ADME; settings: liver microsomes, read-out: Stability; in short: as §2
[7] = target: T1, Transient receptor potential cation channel subfamily V member 1; test: Antagonist activity at recombinant human TRPV1 expressed in HEK293 cells assessed as inhibition of capsaicin-induced Ca2+ influx preincubated for 5 mins followed by capsaicin challenge; format: cell-based
[8] = test system: Rattus norvegicus; test: Reversal of complete freund's adjuvant-induced thermal hypersensitivity in po dosed Sprague-Dawley rat measured after 30 to 180 mins; format: functional, organism-based
In short: (§4)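 Male Sprague−Dawley rats (195−350 g), intraplantar CFA (100 μL, 1:1 CFA:saline) with testing 24 h later, or carrageenan-λ (200 μL, 10 mg/mL) with testing 3 h later. Radiant heat withdrawal latency, 10−15 s baseline, 20 s cutoff; rats with ≥25% latency drop kept. Oral dosing at 2.5 mL/kg. Percent reversal = (treatment − post)/(pre − post) × 100, scored blind.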

[9] = test system: Rattus norvegicus; test: Reversal of complete freund's adjuvant-induced thermal hypersensitivity in Sprague-Dawley rat at 10 mg/kg, po measured after 30 to 180 mins; format: functional, organism-based; set-up: dose 10 mg/kg
[10] = test system: Rattus norvegicus; test: Reversal of complete freund's adjuvant-induced thermal hypersensitivity in po dosed Sprague-Dawley rat after 60 mins; format: functional; in short: as §4
[11] = Clearance in rat at 2 mg/kg, iv; format: ADME, organism-based; set-up: dose 2 mg/kg, route intravenous; settings: in vivo
In short: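 Intravenous dosing at 2 mg/kg as a solution of the sodium salt in 20% HPβCD, n = 4 animals per group.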

[12] = Oral bioavailability in rat at 10 mg/kg; format: ADME, organism-based; settings: in vivo
In short: (§5)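 Oral dosing at 10 mg/kg as a solution of the sodium salt in 20% HPβCD, n = 4 animals per group.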

[13] = Half life in rat at 10 mg/kg, po; format: ADME, organism-based; set-up: dose 10 mg/kg, route oral; settings: in vivo; in short: as §5
[14] = test system: Rattus norvegicus; test: Reversal of complete freund's adjuvant-induced thermal hypersensitivity in Sprague-Dawley rat at 30 mg/kg, po measured after 30 to 180 mins; format: functional, organism-based; set-up: dose 30 mg/kg
[15] = organism: Rattus norvegicus; test: Drug metabolism in rat assessed as formation of (trans)-1-(2-{2-[2-(4-Trifluoromethyl-phenyl)-vinyl]-1H-benzoimidazol-5-yl}-phenyl)-ethanone; format: ADME, organism-based; settings: in vivo
[16] = test system: Rattus norvegicus; test: Reversal of complete freund's adjuvant-induced thermal hypersensitivity in po dosed Sprague-Dawley rat measured at 30 mins; format: functional; in short: as §4
[17] = test system: Rattus norvegicus; test: Reversal of complete freund's adjuvant-induced thermal hypersensitivity in po dosed Sprague-Dawley rat measured at 3 hrs; format: functional; in short: as §4
[18] = test system: Rattus norvegicus; test: Reversal of complete freund's adjuvant-induced thermal hypersensitivity in po dosed Sprague-Dawley rat measured at 100 mins; format: functional; in short: as §4
[19] = test system: Rattus norvegicus; test: Reversal of complete freund's adjuvant-induced thermal hypersensitivity in po dosed Sprague-Dawley rat assessed as plasma concentration required to reach ED50 measured at 100 mins; format: functional
In short: (§6)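 Rats dosed orally 100 min before radiant-heat testing. For CFA, plasma taken right after behavioural testing; for carrageenan, taken from a separate group dosed identically. Blood collected on lithium heparin and centrifuged, plasma stored at −80 °C. Plasma levels matching ED50 and ED80 (EC50/EC80) computed from the dose−response data.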

[20] = test system: Rattus norvegicus; test: Reversal of complete freund's adjuvant-induced thermal hypersensitivity in po dosed Sprague-Dawley rat assessed as plasma concentration required to reach ED80 measured at 100 mins; format: functional; in short: as §6

T1 sequence (Q8NER1 whole entry): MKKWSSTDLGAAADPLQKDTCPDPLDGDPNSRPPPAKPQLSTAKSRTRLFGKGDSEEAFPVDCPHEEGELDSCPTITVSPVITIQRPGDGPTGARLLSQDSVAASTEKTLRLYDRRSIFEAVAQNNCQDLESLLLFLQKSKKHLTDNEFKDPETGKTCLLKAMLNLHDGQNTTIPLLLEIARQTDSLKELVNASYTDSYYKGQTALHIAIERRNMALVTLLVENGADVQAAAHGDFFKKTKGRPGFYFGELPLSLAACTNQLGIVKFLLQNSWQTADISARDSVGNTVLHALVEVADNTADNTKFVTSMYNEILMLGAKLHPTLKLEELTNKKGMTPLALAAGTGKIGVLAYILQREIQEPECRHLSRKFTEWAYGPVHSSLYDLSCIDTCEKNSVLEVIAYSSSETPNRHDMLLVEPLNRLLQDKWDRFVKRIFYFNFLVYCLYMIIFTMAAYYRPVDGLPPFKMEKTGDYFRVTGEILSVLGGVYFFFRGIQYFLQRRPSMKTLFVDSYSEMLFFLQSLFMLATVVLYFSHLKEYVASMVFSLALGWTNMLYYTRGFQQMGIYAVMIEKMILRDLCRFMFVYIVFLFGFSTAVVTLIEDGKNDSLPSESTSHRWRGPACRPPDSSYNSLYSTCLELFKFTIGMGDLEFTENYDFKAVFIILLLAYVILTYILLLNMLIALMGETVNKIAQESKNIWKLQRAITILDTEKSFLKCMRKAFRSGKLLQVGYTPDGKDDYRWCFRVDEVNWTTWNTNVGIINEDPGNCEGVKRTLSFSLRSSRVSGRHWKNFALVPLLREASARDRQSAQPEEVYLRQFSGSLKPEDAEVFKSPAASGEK

Structure (SMILES): CC(C)(C)c1ccc(/C=C/c2nc3cc(-c4ccc(C(N)=O)cc4)ccc3[nH]2)cc1
inhibition [1]: 10%

Structure (SMILES): NS(=O)(=O)c1ccccc1-c1ccc2[nH]c(CCc3ccc(C(F)(F)F)cc3)nc2c1
Stability [2]: Unstable
Stability [3]: Unstable

Structure (SMILES): CC(=O)c1ccccc1-c1ccc2[nH]c(/C=C/c3ccc(C(F)(F)F)cc3)nc2c1
Drug metabolism [4]: metabolite_detected

Structure (SMILES): CC(=O)Nc1ccc(-c2ccc3[nH]c(/C=C/c4ccc(C(C)(C)C)cc4)nc3c2)cc1
inhibition [1]: 10%

Structure (SMILES): CC(C)(O)c1ccccc1-c1ccc2[nH]c(CCc3ccc(C(F)(F)F)cc3)nc2c1
remaining at 10 min [5]: 45%
remaining at 10 min [6]: 5%
IC50 [7]: 2.8 nM

Structure (SMILES): CC(C)(O)c1ccccc1-c1ccc2[nH]c(/C=C/c3ccc(OC(F)(F)F)cc3)nc2c1
Activity [8]: inactive
Stability [2]: Stable
Stability [3]: Stable
IC50 [7]: 5.9 nM

Structure (SMILES): CC(C)(O)c1ccccc1-c1ccc2[nH]c(C#Cc3ccc(C(F)(F)F)cc3)nc2c1
Stability [2]: Stable
Stability [3]: Stable
IC50 [7]: 4.5 nM

Structure (SMILES): NS(=O)(=O)c1ccccc1-c1ccc2[nH]c(/C=C/c3ccc(OC(F)(F)F)cc3)nc2c1
Stability [3]: Unstable

Structure (SMILES): CC(C)(O)c1ccccc1-c1ccc2[nH]c(/C=C/c3ccc(S(=O)(=O)C(F)(F)F)cc3)nc2c1
Activity [8]: inactive
IC50 [7]: 19 nM

Structure (SMILES): CC(C)(C)c1ccc(Cc2nc3cc(-c4ccccc4O)ccc3[nH]2)cc1
inhibition [1]: 6%

Structure (SMILES): Cc1ccc(-c2cc(C(F)(F)F)nn2-c2ccc(S(N)(=O)=O)cc2)cc1
Activity [14]: Active

Structure (SMILES): CC(C)(C)c1ccc(/C=C/c2nc3cc(-c4cccc(C(N)=O)c4)ccc3[nH]2)cc1
inhibition [1]: 12%

Structure (SMILES): CC(C)(C)c1ccc(CCCc2nc3cc(-c4ccccc4O)ccc3[nH]2)cc1
inhibition [1]: 6%

Structure (SMILES): CC(C)(C)c1ccc(/C=C/c2nc3cc(-c4ccccc4C(N)=O)ccc3[nH]2)cc1
IC50 [7]: 40 nM

Structure (SMILES): NS(=O)(=O)c1ccccc1-c1ccc2[nH]c(/C=C/c3cccc(OC(F)(F)F)c3)nc2c1
Stability [3]: Unstable

Structure (SMILES): NS(=O)(=O)c1ccccc1-c1ccc2[nH]c(C#Cc3ccc(C(F)(F)F)cc3)nc2c1
IC50 [7]: 20 nM

Structure (SMILES): CC(C)(O)c1ccccc1-c1ccc2[nH]c(C#Cc3ccccc3)nc2c1
Stability [2]: Stable
Activity [16]: 71%
Stability [3]: Stable
Activity [17]: 41%
bioavailability [12]: 13%
IC50 [7]: 2.8 nM

Structure (SMILES): CC(C)(O)c1ccccc1-c1ccc2[nH]c(/C=C/c3cccc(C(F)(F)F)c3)nc2c1
Activity [10]: 58%
IC50 [7]: 4.9 nM

Structure (SMILES): NS(=O)(=O)c1ccccc1-c1ccc2[nH]c(/C=C/c3ccc(C(F)(F)F)cc3)nc2c1
ED50 [18]: 2.6 mg/kg
ED80 [18]: 10.3 mg/kg
Activity [19]: 1757 ng/mL
Activity [20]: 62788 ng/mL

Continued, in another order:

inhibition [1]: 63%
Structure (SMILES): CS(=O)(=O)Nc1ccccc1-c1ccc2[nH]c(/C=C/c3ccc(OCC(F)(F)C(F)(F)F)cc3)nc2c1

Stability [3]: Stable
IC50 [7]: 17 nM
Structure (SMILES): CS(=O)(=O)Nc1ccccc1-c1ccc2[nH]c(/C=C/c3ccc(OC(F)(F)F)cc3)nc2c1
Activity [9]: inactive

inhibition [1]: 44%
Structure (SMILES): CS(=O)(=O)Nc1ccccc1-c1ccc2[nH]c(/C=C/c3ccccc3C(F)(F)F)nc2c1

remaining at 10 min [5]: 85%
remaining at 10 min [6]: 50%
clearance [11]: 13 mL/min/kg
bioavailability [12]: 65%
half-life [13]: 4 h
IC50 [7]: 10 nM
Structure (SMILES): CS(=O)(=O)Nc1ccccc1-c1ccc2[nH]c(/C=C/c3ccc(C(F)(F)F)cc3)nc2c1
Activity [10]: Dose-dependent effect
ED50 ([10]; Rattus norvegicus, Sprague-Dawley, po, 1 h): 4.3 mg/kg

remaining at 10 min [5]: 9%
remaining at 10 min [6]: 29%
Structure (SMILES): CC(C)(C)c1ccc(/C=C/c2nc3cc(-c4ccccc4NS(C)(=O)=O)ccc3[nH]2)cc1

Stability [2]: Stable
Stability [3]: Stable
IC50 [7]: 5.7 nM
Structure (SMILES): CC(C)(O)c1ccccc1-c1ccc2[nH]c(/C=C/c3ccc(Cl)cc3)nc2c1
Activity [8]: inactive

IC50 [7]: 9.2 nM
Structure (SMILES): CC(C)c1ccc(/C=C/c2nc3cc(-c4ccccc4NS(C)(=O)=O)ccc3[nH]2)cc1

inhibition [1]: 48%
Structure (SMILES): CS(=O)(=O)Nc1ccccc1-c1ccc2[nH]c(/C=C/c3cccc(C(F)(F)F)c3)nc2c1

Drug metabolism [15]: metabolite_detected
remaining at 10 min [5]: 97%
remaining at 10 min [6]: 89%
bioavailability [12]: 39%
Structure (SMILES): CC(O)c1ccccc1-c1ccc2[nH]c(/C=C/c3ccc(C(F)(F)F)cc3)nc2c1 (stereo not given)

remaining at 10 min [5]: 12%
remaining at 10 min [6]: 43%
IC50 [7]: 25 nM
Structure (SMILES): CC(=O)c1ccccc1-c1ccc2[nH]c(/C=C/c3ccc(C(C)(C)C)cc3)nc2c1
